We go through one compound from ChEMBL document CHEMBL3739303, “Targeting the Src Homology 2 (SH2) Domain of Signal Transducer and Activator of Transcription 6 (STAT6) with Cell-Permeable, Phosphatase-Stable Phosphopeptide Mimics Potently Inhibits Tyr641 Phosphorylation and Transcriptional Activity” (J Med Chem, 2015).

Active and inactive are the calls of the source. The rule behind the calls is not given here.

Data set [1] has as its target T1, Signal transducer and transcription activator 6 (Mus musculus) (UniProt P52633).
T1 sequence (whole entry): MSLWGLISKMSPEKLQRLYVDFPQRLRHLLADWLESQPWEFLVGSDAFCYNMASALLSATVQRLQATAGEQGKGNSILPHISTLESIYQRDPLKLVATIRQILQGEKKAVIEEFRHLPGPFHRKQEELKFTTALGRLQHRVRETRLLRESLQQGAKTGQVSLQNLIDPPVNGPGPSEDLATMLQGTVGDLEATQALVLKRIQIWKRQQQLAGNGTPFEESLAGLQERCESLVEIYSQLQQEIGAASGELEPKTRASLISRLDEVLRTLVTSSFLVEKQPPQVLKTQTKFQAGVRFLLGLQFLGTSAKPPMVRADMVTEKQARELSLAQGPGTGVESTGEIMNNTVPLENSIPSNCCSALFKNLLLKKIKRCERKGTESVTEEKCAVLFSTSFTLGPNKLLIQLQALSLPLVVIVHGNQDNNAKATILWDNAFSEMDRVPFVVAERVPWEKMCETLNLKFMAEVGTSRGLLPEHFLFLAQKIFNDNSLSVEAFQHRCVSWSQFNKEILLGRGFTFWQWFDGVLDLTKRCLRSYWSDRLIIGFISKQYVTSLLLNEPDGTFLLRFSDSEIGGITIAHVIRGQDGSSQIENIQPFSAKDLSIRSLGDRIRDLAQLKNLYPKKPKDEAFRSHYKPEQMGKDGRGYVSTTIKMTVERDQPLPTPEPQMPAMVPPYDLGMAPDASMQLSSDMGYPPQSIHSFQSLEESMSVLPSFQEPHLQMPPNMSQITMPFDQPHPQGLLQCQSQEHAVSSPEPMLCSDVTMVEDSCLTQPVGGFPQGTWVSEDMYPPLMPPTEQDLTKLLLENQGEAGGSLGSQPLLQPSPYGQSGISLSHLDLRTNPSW
In words: Inhibition of IL4-induced STAT6 phosphorylation at Y641 in CD4+ T lymphocytes isolated from C57BL/6J mouse preincubated for 2 hrs followed by activation with plate-bound anti-CD3/anti-CD28 and IL4 for 15 mins by Western blot analysis. Type of data set: cell-based. Put shortly:
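CD4+ T cells from C57BL/6J mice, sorted by AutoMACS; activated 15 min with plate-bound anti-CD3 and/or anti-CD28 with IL-2, IL-6 or IL-4; lysed with protease inhibitors plus 10 mM NaF and 1 mM Na3VO4; Bradford-normalised immunoblots for pSTAT1 (Tyr701), pSTAT5 (Tyr694), pSTAT6 (Tyr641) and total STATs.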
On the technique in general: In western blotting, separated proteins are transferred to a membrane and probed.

Data set [2] deals with T2, Signal transducer and activator of transcription 6 (Homo sapiens) (UniProt P42226).
T2 sequence (whole entry): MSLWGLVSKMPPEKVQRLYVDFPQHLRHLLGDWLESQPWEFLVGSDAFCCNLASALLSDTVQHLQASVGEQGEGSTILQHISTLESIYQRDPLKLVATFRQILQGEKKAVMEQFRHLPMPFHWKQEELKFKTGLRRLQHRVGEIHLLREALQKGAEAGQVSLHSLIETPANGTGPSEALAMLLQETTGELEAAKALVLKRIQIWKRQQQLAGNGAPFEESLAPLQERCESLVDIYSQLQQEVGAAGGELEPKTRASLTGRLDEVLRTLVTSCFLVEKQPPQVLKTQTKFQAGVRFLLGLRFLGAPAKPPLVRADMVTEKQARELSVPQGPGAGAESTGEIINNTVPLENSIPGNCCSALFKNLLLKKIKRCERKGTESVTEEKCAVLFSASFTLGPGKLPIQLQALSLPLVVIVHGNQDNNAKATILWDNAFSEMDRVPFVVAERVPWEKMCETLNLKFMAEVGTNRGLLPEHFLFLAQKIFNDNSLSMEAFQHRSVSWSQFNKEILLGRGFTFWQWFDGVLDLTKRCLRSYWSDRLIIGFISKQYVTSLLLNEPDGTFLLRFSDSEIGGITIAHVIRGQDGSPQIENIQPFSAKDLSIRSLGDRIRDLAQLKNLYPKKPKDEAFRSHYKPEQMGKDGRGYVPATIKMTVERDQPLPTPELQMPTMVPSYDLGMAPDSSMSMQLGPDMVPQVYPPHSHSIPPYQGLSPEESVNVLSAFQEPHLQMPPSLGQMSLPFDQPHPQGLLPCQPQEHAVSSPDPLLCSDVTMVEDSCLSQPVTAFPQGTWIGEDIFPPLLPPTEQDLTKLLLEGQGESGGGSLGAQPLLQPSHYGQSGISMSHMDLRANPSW
The data set is described as follows: Inhibition of IL4-stimulated STAT6 phosphorylation at tyrosine 641 in human Beas-2B cells at 0.025 to 5 uM incubated for 2 hrs followed by stimulation with IL4 for 1 hr by Western blot assay. The data set is classed as cell-based. The method, boiled down:
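Beas-2B seeded at 3.0 × 10^5 cells/well the day before; prodrugs from DMSO stocks added to final concentrations for 2 h, then IL-4 (2 ng/mL) for 1 h. PBS-washed cells lysed with PMSF, protein by modified Lowry; blots blocked in 3% BSA/TBST, probed for pSTAT6 (Tyr641), stripped and reprobed for total STAT6; ECL on X-ray film.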

For data set [3], the target named is T2, Signal transducer and activator of transcription 6 (Homo sapiens). In words: Inhibition of IL-13-stimulated STAT6 SH2 domain phosphorylation in human Beas-2B cells assessed as inhibition of CCL26 mRNA expression preincubated for 2 hrs followed by stimulation with IL-13 for 24 hrs by RT-PCR analysis.
Data set [4] deals with Signal transducer and activator of transcription 3 (Mus musculus) (UniProt P42227). The data set is described as follows: Inhibition of IL6-induced STAT3 phosphorylation at S727 in CD4+ T lymphocytes isolated from C57BL/6J mouse preincubated for 2 hrs followed by activation with plate-bound anti-CD3/anti-CD28 for 15 mins by Western blot analysis.
The nature of data set [5]: Cytotoxicity against human BEAS2B cells assessed as cell viability after 72 hrs by MTS assay. As to conditions: beas-2b. Type of data set: cell-based. The method, boiled down:
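Beas-2B seeded at 2000 cells/well; 10 mM DMSO stocks serially diluted in DMSO and equal amounts added to cultures; 72 h at 37 °C; medium replaced by 1:5 MTS/PBS, 1 h further incubation; viable cells read as optical density at 490 nm.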

Sequence of Signal transducer and activator of transcription 3 (Mus musculus) (P42227 whole entry): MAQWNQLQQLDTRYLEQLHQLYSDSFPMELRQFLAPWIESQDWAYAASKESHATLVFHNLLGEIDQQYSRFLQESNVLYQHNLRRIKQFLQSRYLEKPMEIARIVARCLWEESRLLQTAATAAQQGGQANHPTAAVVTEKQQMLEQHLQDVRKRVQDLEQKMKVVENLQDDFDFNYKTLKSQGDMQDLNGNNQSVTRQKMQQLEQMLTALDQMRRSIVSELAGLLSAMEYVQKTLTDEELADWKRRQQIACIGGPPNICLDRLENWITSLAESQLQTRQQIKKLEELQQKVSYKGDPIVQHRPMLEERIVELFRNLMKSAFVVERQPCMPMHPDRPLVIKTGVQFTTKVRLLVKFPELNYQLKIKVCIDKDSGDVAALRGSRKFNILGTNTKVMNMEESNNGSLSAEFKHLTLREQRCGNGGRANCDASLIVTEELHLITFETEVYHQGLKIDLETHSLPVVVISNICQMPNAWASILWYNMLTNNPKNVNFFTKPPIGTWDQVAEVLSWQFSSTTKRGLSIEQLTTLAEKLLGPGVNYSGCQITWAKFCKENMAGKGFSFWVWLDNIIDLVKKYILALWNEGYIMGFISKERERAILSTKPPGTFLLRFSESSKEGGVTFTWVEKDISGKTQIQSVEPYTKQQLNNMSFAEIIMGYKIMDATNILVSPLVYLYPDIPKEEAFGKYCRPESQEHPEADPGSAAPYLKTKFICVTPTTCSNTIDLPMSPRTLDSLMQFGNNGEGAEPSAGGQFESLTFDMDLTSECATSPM

For the compound `C/C(=C\C(=O)N[C@H](C(=O)N1CCC[C@H]1C(=O)N(C)c1ccccc1)C(C)(C)C)c1ccc(C(F)(F)P(=O)(OCOC(=O)C(C)(C)C)OCOC(=O)C(C)(C)C)cc1`, the inhibition result in data set [1] and in data set [2] was “Active” each time. Further, the inhibition result in data set [3] is “Dose-dependent effect”. In addition, the inhibition entry in data set [4] was “inactive”. Besides, the Activity result in data set [5] is listed as “Non-toxic”.
